Results from ChEMBL document CHEMBL1123936, “Synthesis and biological evaluation of acyclic neplanocin analogues” (1987).
In brackets after ≈: the same amount, converted by molar mass.

Key:
Assay type in all cases: functional
Human alphaherpesvirus 1 [1] = assay: Compound was evaluated for antiviral activity against HSV-1 reported as ED50 value; settings: read-out: ED50 (the source's name)
Outline: (§1)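 CPE inhibition assay in pregrown Vero cell monolayers infected with HSV-1 (strain 377) or HSV-2 (strain HF). Virus-induced cytopathogenic effect was scored quantitatively. Virus rating weighs the degree of CPE inhibition against cytotoxicity to the host cells, following a modified Ehrlich et al. method.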

Human alphaherpesvirus 1 [2] = assay: Compound was evaluated for antiviral activity against HSV-1 reported as virus rating; outline: as §1
Human alphaherpesvirus 2 [3] = assay: Compound was evaluated for antiviral activity against HSV-2 reported as virus rating; outline: as §1
Human alphaherpesvirus 2 [4] = assay: Compound was evaluated for antiviral activity against HSV-2 reported as ED50 value; settings: read-out: ED50 (the source's name); outline: as §1
P388 = assay: Compound was evaluated for growth inhibition of P-388 lymphoid leukemia cells; settings: Mus musculus, read-out: ED50 (the source's name)
Outline: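 P-388 mouse lymphoid leukemia cells were seeded at 4×10^5 per tube in Fischer's medium with 10% horse serum. Twofold compound dilutions were run in duplicate tubes, stoppered, and held at a 30° angle at 37 °C for 72 h without agitation, rotated twice daily. Cells were counted by hemocytometer. Percent inhibition was taken against controls, with counts corrected for the inoculum.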

EC50 (Human alphaherpesvirus 1 [1])	EC50 (Human alphaherpesvirus 2 [4])	EC50 (P388)	SMILES	VR (Human alphaherpesvirus 1 [2])	VR (Human alphaherpesvirus 2 [3])
172 µg/mL (≈ 778 µM)	219 µg/mL (≈ 990 µM)		Nc1nc(O)c2ncn(C/C=C/CO)c2n1	1.5	0.9
		5 µg/mL (≈ 22.4 µM)	Nc1ncnc2c1ncn2C/C=C/CCl		
12.3 µg/mL (≈ 54.6 µM)	4.8 µg/mL (≈ 21.3 µM)		Nc1nc2c(ncn2COCCO)c(=O)[nH]1 [ACYCLOVIR]	6.3	4.8
			Nc1ncnc2c1ncn2[C@@H]1O[C@H](CO)[C@@H](O)[C@@H]1O [VIDARABINE]	2	1.4
